According to ChEMBL document CHEMBL1143889, “N-Phenyl and N-phenylalkyl-maleimides acting against Candida spp.: time-to-kill, stability, interaction with maleamic acids” (2008):
In brackets after ≈: the same amount, converted by molar mass. Each block holds one molecule with its values, some of them ahead of it. Activity calls are given as the source filed them. The calls are words filed in the database; no cut-off is given here.

Columns and labels:
Candida albicans [1] = assay: Antifungal activity against Candida albicans C 130-2000 after 48 hrs by CLSI M27-A2 method; type: functional
Procedure, shortened: (§1)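 Broth microdilution per CLSI M27-A2 in RPMI-1640, with twofold dilutions giving final 250–0.98 µg/mL. The inoculum was modified to 1–5 × 10⁴ CFU/mL instead of 1–5 × 10³, with ketoconazole and amphotericin B as positive controls. MIC was the lowest concentration giving total growth inhibition, read visually. Strains were grown on Sabouraud-chloramphenicol agar for 24 h at 37 °C.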

Torulaspora delbrueckii = assay: Antifungal activity against Candida coliculosa C 122-2000 after 48 hrs by CLSI M27-A2 method; type: functional; procedure, shortened: as §1
Candida albicans [2] = assay: Antifungal activity against Candida albicans C 128-2000 after 48 hrs by CLSI M27-A2 method; type: functional; procedure, shortened: as §1
Candida albicans [3] = assay: Antifungal activity against Candida albicans C 126-2000 after 48 hrs by CLSI M27-A2 method; type: functional; procedure, shortened: as §1
Candida tropicalis = assay: Antifungal activity against Candida tropicalis C 137-1997 after 48 hrs by CLSI M27-A2 method; type: functional; procedure, shortened: as §1
Pichia kudriavzevii = assay: Antifungal activity against Candida krusei C 117-2000 after 48 hrs by CLSI M27-A2 method; type: functional; procedure, shortened: as §1
Candida albicans [4] = assay: Antifungal activity against Candida albicans ATCC 10231 after 48 hrs by CLSI M27-A2 method; type: functional; details: ATCC 10231, 48 h; procedure, shortened: as §1
Nakaseomyces glabratus = assay: Antifungal activity against Candida glabrata C 115-2000 after 48 hrs by CLSI M27-A2 method; type: functional; procedure, shortened: as §1
Kluyveromyces marxianus = assay: Antifungal activity against Candida kefyr C 123-2000 after 48 hrs by CLSI M27-A2 method; type: functional; procedure, shortened: as §1
Candida parapsilosis = assay: Antifungal activity against Candida parapsilosis C 124-2000 after 48 hrs by CLSI M27-A2 method; type: functional; details: Lodderomyces parapsilosis; procedure, shortened: as §1
Clavispora lusitaniae = assay: Antifungal activity against Candida lusitaniae C 131-2000 after 48 hrs by CLSI M27-A2 method; type: functional; procedure, shortened: as §1
Candida albicans [5] = assay: Antifungal activity against Candida albicans C 129-2000 after 48 hrs by CLSI M27-A2 method; type: functional; procedure, shortened: as §1
Candida albicans [6] = assay: Antifungal activity against Candida albicans C 127-2000 after 48 hrs by CLSI M27-A2 method; type: functional; procedure, shortened: as §1
Candida albicans [7] = assay: Antifungal activity against Candida albicans C 125-2000 after 48 hrs by CLSI M27-A2 method; type: functional; procedure, shortened: as §1
Candida albicans [8] = assay: Antifungal activity against Candida albicans ATCC 10231 pre-incubated for 5 days analysed after 24 hrs by CLSI M27-A2 method; type: functional
Procedure, shortened: (§2)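 Twofold maleimide dilutions (1000–0.98 µg/mL) in complete M27-A2 medium without inoculum were held at 37 °C, with one plate row filled on each of 7 consecutive days to give 0–7 days of pre-incubation. All wells were then inoculated with C. albicans ATCC 10231 at 1–5 × 10⁴ CFU/mL and incubated for 24 h at 37 °C. MIC was read per row, in duplicate.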

Candida albicans [9] = assay: Antifungal activity against Candida albicans ATCC 10231 after 24 hrs by CLSI M27-A2 method; type: functional; details: ATCC 10231, 24 h; procedure, shortened: as §1
Candida albicans [10] = assay: Antifungal activity against Candida albicans ATCC 10231 within 90 mins by time-to-kill study; type: functional, organism-based
Procedure, shortened: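 C. albicans ATCC 10231 (2–2.5 × 10⁴ CFU/mL) in 5 mL RPMI-1640 was exposed to 1× MFC of compound at 37 °C with agitation. 10 µL samples taken at 0, 30, 60, 90 and 120 min, and at 4, 8, 12 and 24 h, were plated on drug-free SDA and colonies counted after 24–48 h at 37 °C. Run in duplicate.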

Candida albicans [11] = assay: Antifungal activity against Candida albicans ATCC 10231 preincubated for 7 days analysed after 24 hrs by CLSI M27-A2 method; type: functional; procedure, shortened: as §2
Candida albicans [12] = assay: Antifungal activity against Candida albicans ATCC 10231 pre-incubated for 3 days analysed after 24 hrs by CLSI M27-A2 method; type: functional; procedure, shortened: as §2
Candida albicans [13] = assay: Antifungal activity against Candida albicans ATCC 10231 pre-incubated for 6 days analysed after 24 hrs by CLSI M27-A2 method; type: functional; procedure, shortened: as §2
Candida albicans [14] = assay: Antifungal activity against Candida albicans ATCC 10231 pre-incubated for 4 days analysed after 24 hrs by CLSI M27-A2 method; type: functional; procedure, shortened: as §2
Candida albicans [15] = assay: Antifungal activity against Candida albicans ATCC 10231 pre-incubated for 2 days analysed after 24 hrs by CLSI M27-A2 method; type: functional; procedure, shortened: as §2
Candida albicans [16] = assay: Antifungal activity against Candida albicans ATCC 10231 pre-incubated for 1 day analysed after 24 hrs by CLSI M27-A2 method; type: functional; procedure, shortened: as §2

MIC (Candida albicans [1]): > 250 µg/mL
MIC (Torulaspora delbrueckii): > 250 µg/mL
MIC (Candida albicans [2]): > 250 µg/mL
MIC (Candida albicans [3]): > 250 µg/mL
MIC (Candida tropicalis): > 250 µg/mL
MIC (Pichia kudriavzevii): > 250 µg/mL
MIC (Candida albicans [4]): > 250 µg/mL
MIC (Nakaseomyces glabratus): > 250 µg/mL
MIC (Kluyveromyces marxianus): > 250 µg/mL
MIC (Candida parapsilosis): > 250 µg/mL
MIC (Clavispora lusitaniae): > 250 µg/mL
MIC (Candida albicans [5]): > 250 µg/mL
MIC (Candida albicans [6]): > 250 µg/mL
MIC (Candida albicans [7]): > 250 µg/mL
Structure (SMILES): O=C(O)/C=C\C(=O)NCCc1ccccc1

Structure (SMILES): C[C@@H]1[C@H](O)[C@@H](C)/C=C/C=C/C=C/C=C/C=C/C=C/C=C/[C@H](O[C@@H]2O[C@H](C)[C@@H](O)[C@H](N)[C@@H]2O)C[C@@H]2O[C@](O)(C[C@@H](O)C[C@@H](O)[C@H](O)CC[C@@H](O)C[C@@H](O)CC(=O)O[C@H]1C)C[C@H](O)[C@H]2C(=O)O [AMPHOTERICIN B]
MIC (Candida albicans [1]): 0.39 µg/mL (≈ 0.422 µM)
MIC (Torulaspora delbrueckii): 0.39 µg/mL (≈ 0.422 µM)
MIC (Candida albicans [2]): 1.56 µg/mL (≈ 1.69 µM)
MIC (Candida albicans [3]): 1.56 µg/mL (≈ 1.69 µM)
MIC (Candida tropicalis): 0.12 µg/mL (≈ 0.13 µM)
MIC (Pichia kudriavzevii): 0.39 µg/mL (≈ 0.422 µM)
MIC (Candida albicans [4]): 1 µg/mL (≈ 1.08 µM)
MIC (Nakaseomyces glabratus): 0.39 µg/mL (≈ 0.422 µM)
MIC (Kluyveromyces marxianus): 0.78 µg/mL (≈ 0.844 µM)
MIC (Candida parapsilosis): 0.78 µg/mL (≈ 0.844 µM)
MIC (Clavispora lusitaniae): 0.39 µg/mL (≈ 0.422 µM)
MIC (Candida albicans [5]): 0.78 µg/mL (≈ 0.844 µM)
MIC (Candida albicans [6]): 0.78 µg/mL (≈ 0.844 µM)
MIC (Candida albicans [7]): 0.78 µg/mL (≈ 0.844 µM)

MIC (Candida albicans [1]): > 250 µg/mL
MIC (Torulaspora delbrueckii): > 250 µg/mL
MIC (Candida albicans [2]): > 250 µg/mL
MIC (Candida albicans [3]): > 250 µg/mL
MIC (Candida tropicalis): > 250 µg/mL
MIC (Pichia kudriavzevii): > 250 µg/mL
MIC (Candida albicans [4]): > 250 µg/mL
MIC (Nakaseomyces glabratus): > 250 µg/mL
MIC (Kluyveromyces marxianus): > 250 µg/mL
MIC (Candida parapsilosis): > 250 µg/mL
MIC (Clavispora lusitaniae): > 250 µg/mL
MIC (Candida albicans [5]): > 250 µg/mL
MIC (Candida albicans [6]): > 250 µg/mL
MIC (Candida albicans [7]): > 250 µg/mL
Structure (SMILES): O=C(O)/C=C\C(=O)NCCCCc1ccccc1

MIC (Candida albicans [1]): > 250 µg/mL
MIC (Torulaspora delbrueckii): > 250 µg/mL
MIC (Candida albicans [2]): > 250 µg/mL
MIC (Candida albicans [3]): > 250 µg/mL
MIC (Candida tropicalis): > 250 µg/mL
MIC (Pichia kudriavzevii): > 250 µg/mL
MIC (Candida albicans [4]): > 250 µg/mL
MIC (Nakaseomyces glabratus): > 250 µg/mL
MIC (Kluyveromyces marxianus): > 250 µg/mL
MIC (Candida parapsilosis): > 250 µg/mL
MIC (Clavispora lusitaniae): > 250 µg/mL
MIC (Candida albicans [5]): > 250 µg/mL
MIC (Candida albicans [6]): > 250 µg/mL
MIC (Candida albicans [7]): > 250 µg/mL
Structure (SMILES): O=C(O)/C=C\C(=O)Nc1ccccc1

MIC (Candida albicans [1]): 0.97 µg/mL (≈ 5.18 µM)
MIC (Candida albicans [8]): 125 µg/mL (≈ 668 µM)
MIC (Candida albicans [9]): 3.9 µg/mL (≈ 20.8 µM)
MIC (Torulaspora delbrueckii): 1.95 µg/mL (≈ 10.4 µM)
MIC (Candida albicans [2]): 1.95 µg/mL (≈ 10.4 µM)
MIC (Candida albicans [3]): 0.97 µg/mL (≈ 5.18 µM)
MIC (Candida tropicalis): 15.8 µg/mL (≈ 84.1 µM)
MIC (Candida albicans [11]): 500 µg/mL (≈ 2670 µM)
MIC (Pichia kudriavzevii): 3.9 µg/mL (≈ 20.8 µM)
MIC (Candida albicans [4]): 3.9 µg/mL (≈ 20.8 µM)
MIC (Nakaseomyces glabratus): 1.95 µg/mL (≈ 10.4 µM)
MIC (Kluyveromyces marxianus): 3.9 µg/mL (≈ 20.8 µM)
MIC (Candida albicans [12]): 7.8 µg/mL (≈ 41.7 µM)
MIC (Candida parapsilosis): 1.95 µg/mL (≈ 10.4 µM)
MIC (Candida albicans [13]): 250 µg/mL (≈ 1340 µM)
MIC (Candida albicans [14]): 15.8 µg/mL (≈ 84.1 µM)
MIC (Clavispora lusitaniae): 1.95 µg/mL (≈ 10.4 µM)
MIC (Candida albicans [15]): 7.8 µg/mL (≈ 41.7 µM)
MIC (Candida albicans [5]): 1.95 µg/mL (≈ 10.4 µM)
MIC (Candida albicans [6]): 1.95 µg/mL (≈ 10.4 µM)
MIC (Candida albicans [16]): 3.9 µg/mL (≈ 20.8 µM)
MIC (Candida albicans [7]): 0.97 µg/mL (≈ 5.18 µM)
Structure (SMILES): O=C1C=CC(=O)N1Cc1ccccc1
MFC (Candida albicans [1]): 1.95 µg/mL (≈ 10.4 µM)
MFC (Torulaspora delbrueckii): 7.81 µg/mL (≈ 41.7 µM)
Activity (Candida albicans [10]): Active
MFC (Candida albicans [2]): 3.9 µg/mL (≈ 20.8 µM)
MFC (Candida albicans [3]): 3.9 µg/mL (≈ 20.8 µM)
MFC (Candida tropicalis): 32.2 µg/mL (≈ 172 µM)
MFC (Pichia kudriavzevii): 3.9 µg/mL (≈ 20.8 µM)
MFC (Candida albicans [4]): 7.8 µg/mL (≈ 41.7 µM)
MFC (Nakaseomyces glabratus): 1.95 µg/mL (≈ 10.4 µM)
MFC (Kluyveromyces marxianus): 3.9 µg/mL (≈ 20.8 µM)
MFC (Candida parapsilosis): 3.9 µg/mL (≈ 20.8 µM)
MFC (Clavispora lusitaniae): 3.9 µg/mL (≈ 20.8 µM)
MFC (Candida albicans [5]): 3.9 µg/mL (≈ 20.8 µM)
MFC (Candida albicans [6]): 3.9 µg/mL (≈ 20.8 µM)
MFC (Candida albicans [7]): 1.95 µg/mL (≈ 10.4 µM)

MIC (Candida albicans [1]): > 250 µg/mL
MIC (Torulaspora delbrueckii): > 250 µg/mL
MIC (Candida albicans [2]): > 250 µg/mL
MIC (Candida albicans [3]): > 250 µg/mL
MIC (Candida tropicalis): > 250 µg/mL
MIC (Pichia kudriavzevii): > 250 µg/mL
MIC (Candida albicans [4]): > 250 µg/mL
MIC (Nakaseomyces glabratus): > 250 µg/mL
MIC (Kluyveromyces marxianus): > 250 µg/mL
MIC (Candida parapsilosis): > 250 µg/mL
MIC (Clavispora lusitaniae): > 250 µg/mL
MIC (Candida albicans [5]): > 250 µg/mL
MIC (Candida albicans [6]): > 250 µg/mL
MIC (Candida albicans [7]): > 250 µg/mL
Structure (SMILES): O=C(O)/C=C\C(=O)NCc1ccccc1
